Results: ChEMBL document CHEMBL4196015, “Synthesis of coumarin-theophylline hybrids as a new class of anti-tubercular and anti-microbial agents” (2018)
Values after ≈ are worked out from the molar mass of the structure shown.

Legend:
Staphylococcus aureus = experiment: Antibacterial activity against Staphylococcus aureus after 24 hrs by broth microdilution method; type: functional
How it was run: (§1)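 Broth microdilution, 96-well. Inoculum from 24 h broth cultures adjusted to 0.5 McFarland. Compounds dissolved in DMSO at 1 mg/mL (stock), two-fold serial dilutions in tryptone broth (1000 to 3.9 μg/mL). Positive controls: tetracyclin for bacteria, nystatin for fungi. Incubated 37 °C, 24 h. Then 0.01% aqueous resazurin added for viability. MIC = lowest concentration inhibiting growth.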

[1] = test system: Mycobacterium tuberculosis; experiment: Antitubercular activity against Mycobacterium tuberculosis H37Rv ATCC 27294 at 7.8 ug/ml after 5 days by microplate alamar blue assay; type: functional
How it was run: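 Single-concentration primary screen at 7.8 µg/mL against M. tuberculosis H37Rv (ATCC-27294) by MABA, read as percent inhibition. Run in Middlebrook 7H9 broth, with BACTEC 12B medium also cited, at 37 °C for 5 days. Then 1:1 Alamar Blue/10% Tween 80 added and incubated 24 h. Colour read: blue = inhibition, pink = growth.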

Candida albicans = experiment: Antifungal activity against Candida albicans after 24 hrs by broth microdilution method; type: functional; how it was run: as §1
Salmonella typhi = experiment: Antibacterial activity against Salmonella typhi after 24 hrs by broth microdilution method; type: functional, Salmonella enterica subsp. enterica serovar Typhi; conditions: Salmonella enterica; how it was run: as §1
Escherichia coli = experiment: Antibacterial activity against Escherichia coli after 24 hrs by broth microdilution method; type: functional; how it was run: as §1
[2] = test system: Mycobacterium tuberculosis; experiment: Antitubercular activity against Mycobacterium tuberculosis H37Rv ATCC 27294 after 5 days by microplate alamar blue assay; type: functional; conditions: H37Rv ATCC 27294, 120 h
How it was run: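 Retest of compounds above 90% inhibition in the primary screen. Two-fold serial dilution on plate in Middlebrook 7H9 broth, in triplicate. Isoniazid as positive control. Plates sealed, 37 °C for 5 days. Then 1:1 Alamar Blue/10% Tween 80 added, 24 h more. Blue = inhibition, pink = growth. MIC taken as lowest inhibiting concentration.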

Row | Compound | MIC (Staphylococcus aureus) | Activity [1] | MIC (Candida albicans) | MIC (Salmonella typhi) | MIC (Escherichia coli) | MIC [2]
1 | Cn1c(=O)c2ncn(Cc3cc(=O)oc4ccc(C(C)(C)C)cc34)c2n(C)c1=O | 7.8 µg/mL (≈ 19.8 µM) | 96% | 62.5 µg/mL (≈ 158 µM) | 7.8 µg/mL (≈ 19.8 µM) | 3.9 µg/mL (≈ 9.89 µM) | 0.48 µg/mL (≈ 1.22 µM)
2 | Cn1c(=O)c2ncn(Cc3cc(=O)oc4c3ccc3ccccc34)c2n(C)c1=O | 15.6 µg/mL (≈ 40.2 µM) | 16% | 62.5 µg/mL (≈ 161 µM) | 62.5 µg/mL (≈ 161 µM) | 15.6 µg/mL (≈ 40.2 µM) | 
3 | Cc1cc(C)c2c(Cn3cnc4c(=O)n(C)c(=O)n(C)c43)cc(=O)oc2c1 | 15.6 µg/mL (≈ 42.6 µM) | 94% | 250 µg/mL (≈ 682 µM) | 250 µg/mL (≈ 682 µM) | 125 µg/mL (≈ 341 µM) | 0.97 µg/mL (≈ 2.65 µM)
4 | Cc1ccc2c(Cn3cnc4c(=O)n(C)c(=O)n(C)c43)cc(=O)oc2c1 | 62.5 µg/mL (≈ 177 µM) | 92% | 31.3 µg/mL (≈ 88.8 µM) | 125 µg/mL (≈ 355 µM) | 31.3 µg/mL (≈ 88.8 µM) | 1.95 µg/mL (≈ 5.53 µM)
5 | Cn1c(=O)c2ncn(Cc3cc(=O)oc4ccc5ccccc5c34)c2n(C)c1=O | 7.8 µg/mL (≈ 20.1 µM) | 92% | 62.5 µg/mL (≈ 161 µM) | 15.6 µg/mL (≈ 40.2 µM) | 7.8 µg/mL (≈ 20.1 µM) | 1.95 µg/mL (≈ 5.02 µM)
6 | Cn1c(=O)c2ncn(Cc3cc(=O)oc4ccc(Cl)cc34)c2n(C)c1=O | 31.3 µg/mL (≈ 84 µM) | 92% | 125 µg/mL (≈ 335 µM) | 62.5 µg/mL (≈ 168 µM) | 31.3 µg/mL (≈ 84 µM) | 3.9 µg/mL (≈ 10.5 µM)
7 | Cc1ccc2oc(=O)cc(Cn3cnc4c(=O)n(C)c(=O)n(C)c43)c2c1 | 3.9 µg/mL (≈ 11.1 µM) | 96% | 31.3 µg/mL (≈ 88.8 µM) | 7.8 µg/mL (≈ 22.1 µM) | 3.9 µg/mL (≈ 11.1 µM) | 0.12 µg/mL (≈ 0.341 µM)
8 | Cn1c(=O)c2ncn(Cc3cc(=O)oc4cc(O)ccc34)c2n(C)c1=O | 15.6 µg/mL (≈ 44 µM) | 15% | 62.5 µg/mL (≈ 176 µM) | 31.5 µg/mL (≈ 88.9 µM) | 125 µg/mL (≈ 353 µM) | 
9 | Cn1c(=O)c2ncn(Cc3cc(=O)oc4ccc(Br)cc34)c2n(C)c1=O | 15.6 µg/mL (≈ 37.4 µM) | 92% | 125 µg/mL (≈ 300 µM) | 31.3 µg/mL (≈ 75 µM) | 31.3 µg/mL (≈ 75 µM) | 3.9 µg/mL (≈ 9.35 µM)
10 | COc1ccc2oc(=O)cc(Cn3cnc4c(=O)n(C)c(=O)n(C)c43)c2c1 | 7.8 µg/mL (≈ 21.2 µM) | 56% | 31.3 µg/mL (≈ 85 µM) | 7.8 µg/mL (≈ 21.2 µM) | 7.8 µg/mL (≈ 21.2 µM) | 
11 | C[C@@H]1[C@H](O)[C@@H](C)/C=C/C=C/C=C/C=C/C=C/C=C/C=C/[C@H](O[C@@H]2O[C@H](C)[C@@H](O)[C@H](N)[C@@H]2O)C[C@@H]2O[C@](O)(C[C@@H](O)C[C@@H](O)[C@H](O)CC[C@@H](O)C[C@@H](O)CC(=O)O[C@H]1C)C[C@H](O)[C@H]2C(=O)O [AMPHOTERICIN B] |  |  | 0.97 µg/mL (≈ 1.05 µM) |  |  | 
12 | NNC(=O)c1ccncc1 [ISONIAZID] |  | 100% |  |  |  | 0.06 µg/mL (≈ 0.438 µM)
13 | CN(C)[C@@H]1C(O)=C(C(N)=O)C(=O)[C@@]2(O)C(O)=C3C(=O)c4c(O)cccc4[C@@](C)(O)[C@H]3C[C@@H]12 [TETRACYCLINE] | 3.9 µg/mL (≈ 8.78 µM) |  |  | 3.9 µg/mL (≈ 8.78 µM) | 3.9 µg/mL (≈ 8.78 µM) | 
